Data set [1] in a line: Scavenging activity against NO generation in NOR1-induced cell culture. The class given is functional. Summed up: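 Cultured-cell screen for scavenging of NO released by the NO donor NOR 1. Activity expressed as inhibitory ratio (IR) against NOR 1 action, with glycyrrhizin and carboxy-PTIO as reference compounds.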
Data set [2] concerns Raji. Kind of data set: Inhibition of TPA-induced Epstein-Barr virus early antigen in Raji cells at 10 mol ratio/TPA relative to control; values are per cent of control. Conditions: human gammaherpesvirus 4.
Data set [3] concerns Raji. Kind of data set: Inhibition of TPA-induced Epstein-Barr virus early antigen in Raji cells at 100 mol ratio/TPA relative to control; values are per cent of control. Conditions: human gammaherpesvirus 4.
In data set [4] the test system is Raji. Put plainly: Inhibition of TPA-induced Epstein-Barr virus early antigen in Raji cells at 500 mol ratio/TPA relative to control; values are per cent of control. Conditions: human gammaherpesvirus 4.
The nature of data set [5]: Cytotoxicity against human Raji cells assessed as cell viability at 1000 mol ratio/TPA relative to control. The note with it: read-out: Activity. The class given is cell-based. Summed up: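 Raji cells stimulated with TPA at 32 pmol (20 ng), taken as 100% positive control. Test compound added at mol ratio to TPA of 1000, 500, 100 or 10 (1000:1 = 32 nmol). EBV-EA induction expressed as % of positive control; Raji cell viability recorded as % at the 1000 ratio. IC50 as mol ratio to TPA inhibiting 50% of control.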

In data set [6] the test system is Raji. Kind of data set: Inhibition of TPA-induced Epstein-Barr virus early antigen in Raji cells at 1000 mol ratio/TPA relative to control; values are per cent of control. Conditions: human gammaherpesvirus 4.

The structures appear in SMILES notation.

Experimental findings from ChEMBL document CHEMBL1141264, “Cucurbitane-type triterpenoids from the fruits of Momordica charantia and their cancer chemopreventive effects” (J Nat Prod, 2007) are described below.

As for `CO[C@H]1C=C2[C@@H](CC[C@H](O)C2(C)C)[C@]2(C=O)CC[C@]3(C)[C@@H]([C@H](C)C/C=C/C(C)(C)OC)CC[C@@]3(C)[C@H]12`, the inhibitory ratio (IR) against NOR 1 action in data set [1] was 1.5. Besides, the level, % of control in data set [2] was 97.3%; in data set [3], 77.5%; in data set [4], 33.7%; in data set [6], 0%. In addition, the viability at 1000 mol ratio/TPA in data set [5] amounted to 70%.

On to `COC1O[C@]23C=C[C@@H]4[C@@]1(CC[C@]1(C)[C@@H]([C@H](C)C/C=C/C(C)(C)O)CC[C@@]41C)[C@@H]2CC[C@H](O)C3(C)C` (some centres undefined), for which the inhibitory ratio (IR) against NOR 1 action in data set [1] turned out to be 1.9. Besides, the level, % of control in data set [2] is 94.5%; in data set [3], 72.5%; in data set [4] it was 27.6%; in data set [6], 0%. For the same compound, in data set [5], the viability at 1000 mol ratio/TPA is 70%.

For the compound `C=C(C)/C=C/C[C@@H](C)[C@H]1CC[C@@]2(C)[C@@H]3[C@@H](OC)C=C4[C@@H](CC[C@H](O)C4(C)C)[C@]3(C=O)CC[C@]12C`, the inhibitory ratio (IR) against NOR 1 action in data set [1] turned out to be 1.6. For the same compound, the level, % of control in data set [2] was 95.3%; in data set [3], 75.4%; in data set [4], 22.5%; in data set [6], 0%. Further, the viability at 1000 mol ratio/TPA in data set [5] amounted to 70%.

Consider `CC1(C)N([O])C(c2ccc(C(=O)O)cc2)=[N+]([O-])C1(C)C`, for which the inhibitory ratio (IR) against NOR 1 action in data set [1] is 8.

Turning to `CC1=C(/C=C/C(C)=C/C=C/C(C)=C/C=C/C=C(C)/C=C/C=C(C)/C=C/C2=C(C)CCCC2(C)C)C(C)(C)CCC1`, the level, % of control is 100% in data set [2], 82.1% in data set [3], 34.2% in data set [4] and 8.6% in data set [6].

For `C=C(C)/C=C/C[C@@H](C)[C@H]1CC[C@@]2(C)[C@@H]3C=C[C@@]45OC[C@]3(CC[C@]12C)[C@@H]4CC[C@H](O[C@@H]1O[C@H](CO)[C@@H](O)[C@H](O)[C@H]1O)C5(C)C` [CHARANTOSIDE III], the level, % of control in data set [2] was 100%; in data set [3], 82.1%; in data set [4] it was 36%; in data set [6], 12.9%. Further, the viability at 1000 mol ratio/TPA in data set [5] turned out to be 70%.

Turning to `CO[C@@H]1O[C@]23C=C[C@@H]4[C@@]1(CC[C@]1(C)[C@@H]([C@H](C)C[C@H](C=C(C)C)OC)CC[C@@]41C)[C@@H]2CC[C@H](O[C@@H]1O[C@H](CO)[C@@H](O)[C@@H](O)[C@H]1O)C3(C)C` [CHARANTOSIDE II], the level, % of control was 100% in data set [2], 82.1% in data set [3], 35% in data set [4] and 12.3% in data set [6]. Also, the viability at 1000 mol ratio/TPA in data set [5] was 70%.

On to `C=C(C)/C=C/C[C@@H](C)[C@H]1CC[C@@]2(C)[C@@H]3C=C[C@@]45OC[C@]3(CC[C@]12C)[C@@H]4CC[C@H](O[C@@H]1O[C@H](CO)[C@@H](O)[C@@H](O)[C@H]1O)C5(C)C` [CHARANTOSIDE IV], for which the level, % of control came to 100% in data set [2], 81.1% in data set [3], 35% in data set [4] and 12.1% in data set [6]. Also, in data set [5], the viability at 1000 mol ratio/TPA worked out at 70%.

In the case of `C=C(C)/C=C/C[C@@H](C)[C@H]1CC[C@@]2(C)[C@@H]3C=C[C@@]45O[C@@H](OC)[C@]3(CC[C@]12C)[C@@H]4CC[C@H](O[C@@H]1O[C@H](CO)[C@@H](O)[C@H](O)[C@H]1O)C5(C)C` [CHARANTOSIDE I], the level, % of control in data set [2] was determined as 100%; in data set [3], 81.1%; in data set [4] it was 35.4%; in data set [6] it was 12.6%. For the same compound, the viability at 1000 mol ratio/TPA in data set [5] was 70%.

With `CO[C@H]1C=C2[C@@H](CC[C@H](O[C@@H]3O[C@H](CO)[C@@H](O)[C@H](O)[C@H]3O)C2(C)C)[C@]2(C=O)CC[C@]3(C)[C@@H]([C@H](C)C/C=C/C(C)(C)OC)CC[C@@]3(C)[C@H]12` [CHARANTOSIDE VIII], the level, % of control in data set [2] was found to be 100%; in data set [3] it was 82.5%; in data set [4], 38.5%; in data set [6] it was 15.3%. Besides, the viability at 1000 mol ratio/TPA in data set [5] was determined as 70%.

Turning to `C=C(C)/C=C/C[C@@H](C)[C@H]1CC[C@@]2(C)[C@@H]3C=C[C@@]45OC(=O)[C@]3(CC[C@]12C)[C@@H]4CC[C@H](O[C@@H]1O[C@H](CO)[C@@H](O)[C@H](O)[C@H]1O)C5(C)C` [CHARANTOSIDE VII], the level, % of control in data set [2] is 100%; in data set [3], 75.1%; in data set [4], 28.1%; in data set [6] it was 9.9%. In addition, the viability at 1000 mol ratio/TPA in data set [5] was found to be 70%.

Turning to `CO[C@H](C=C(C)C)C[C@@H](C)[C@H]1CC[C@@]2(C)[C@@H]3C=C[C@@]45OC[C@]3(CC[C@]12C)[C@@H]4CC[C@H](O[C@@H]1O[C@H](CO)[C@@H](O)[C@@H](O)[C@H]1O)C5(C)C` [CHARANTOSIDE VI], the level, % of control in data set [2] came out at 100%; in data set [3], 82%; in data set [4], 35.9%; in data set [6], 12.7%. Moreover, the viability at 1000 mol ratio/TPA in data set [5] is 70%.

For the compound `CO[C@@H](C=C(C)C)C[C@@H](C)[C@H]1CC[C@@]2(C)[C@@H]3C=C[C@@]45OC[C@]3(CC[C@]12C)[C@@H]4CC[C@H](O[C@@H]1O[C@H](CO)[C@@H](O)[C@H](O)[C@H]1O)C5(C)C` [CHARANTOSIDE V], the level, % of control in data set [2] turned out to be 100%; in data set [3], 77%; in data set [4], 30.6%; in data set [6] it was 10.5%. Also, the viability at 1000 mol ratio/TPA in data set [5] came out at 70%.

Take `COc1cc(/C=C/C(=O)CC(=O)/C=C/c2ccc(O)c(OC)c2)ccc1O` [CURCUMIN]: the level, % of control in data set [2] came to 100%; in data set [3], 81.8%; in data set [4] it was 22.8%; in data set [6] it was 0%. Also, the viability at 1000 mol ratio/TPA in data set [5] stood at 70%.

Consider `CC1(C)[C@@H](O[C@H]2O[C@H](C(=O)O)[C@@H](O)[C@H](O)[C@H]2O[C@@H]2O[C@H](C(=O)O)[C@@H](O)[C@H](O)[C@H]2O)CC[C@]2(C)[C@H]3C(=O)C=C4[C@@H]5C[C@@](C)(C(=O)O)CC[C@]5(C)CC[C@@]4(C)[C@]3(C)CC[C@@H]12` [GLYCYRRHIZIN], for which, in data set [1], the inhibitory ratio (IR) against NOR 1 action is 2.2. For the same compound, the level, % of control turned out to be 100% in data set [2], 83.3% in data set [3], 63.3% in data set [4] and 27.4% in data set [6]. In data set [5], the viability at 1000 mol ratio/TPA was over 80%.

On to `COC1O[C@]23C=C[C@@H]4[C@@]1(CC[C@]1(C)[C@@H]([C@H](C)C/C=C/C(C)(C)OC)CC[C@@]41C)[C@@H]2CC[C@H](O[C@@H]1O[C@H](CO)[C@@H](O)[C@H](O)[C@H]1O)C3(C)C` (some centres undefined) [GOYAGLYCOSIDE C], for which the level, % of control in data set [2] came to 100%; in data set [3], 80%; in data set [4], 33.7%; in data set [6], 13.5%. The viability at 1000 mol ratio/TPA in data set [5] is 70%.

Turning to `COC1O[C@]23C=C[C@@H]4[C@@]1(CC[C@]1(C)[C@@H]([C@H](C)C/C=C/C(C)(C)OC)CC[C@@]41C)[C@@H]2CC[C@H](O[C@@H]1O[C@H](CO)[C@@H](O)[C@@H](O)[C@H]1O)C3(C)C` (some centres undefined) [GOYAGLYCOSIDE D], the level, % of control in data set [2] worked out at 100%; in data set [3] it was 80.3%; in data set [4], 34.2%; in data set [6], 11.2%. Besides, the viability at 1000 mol ratio/TPA in data set [5] was 70%.

`CO[C@H](C=C(C)C)C[C@@H](C)[C@H]1CC[C@@]2(C)[C@@H]3[C@@H](OC)C=C4[C@@H](CC[C@H](O[C@@H]5O[C@H](CO)[C@@H](O)[C@H](O)[C@H]5O)C4(C)C)[C@]3(C)CC[C@]12C` [KARAVILOSIDE I]: the level, % of control is 100% in data set [2], 83.7% in data set [3], 39.2% in data set [4] and 16.1% in data set [6]. In addition, the viability at 1000 mol ratio/TPA in data set [5] was found to be 70%.

Regarding `COC(C)(C)/C=C/C[C@@H](C)[C@H]1CC[C@@]2(C)[C@@H]3C=C[C@@]45OC[C@]3(CC[C@]12C)[C@@H]4CC[C@H](O[C@@H]1O[C@H](CO)[C@@H](O)[C@H](O)[C@H]1O)C5(C)C` [MOMORDICOSIDE F1], the level, % of control came out at 100% in data set [2], 78.1% in data set [3], 31.5% in data set [4] and 11.3% in data set [6]. Also, the viability at 1000 mol ratio/TPA in data set [5] is 70%.

Turning to `C[C@H](C/C=C/C(C)(C)O)[C@H]1CC[C@@]2(C)[C@@H]3C=C[C@@]45OC[C@]3(CC[C@]12C)[C@@H]4CC[C@H](O[C@@H]1O[C@H](CO)[C@@H](O)[C@@H](O)[C@H]1O)C5(C)C` [MOMORDICOSIDE F2], the level, % of control in data set [2] came out at 100%; in data set [3], 76.9%; in data set [4] it was 29.7%; in data set [6] it was 9.1%. For the same compound, in data set [5], the viability at 1000 mol ratio/TPA was 70%.
